Experimental data taken from ChEMBL document CHEMBL4033757, “Efficient Divergent Synthesis of New Immunostimulant 4″-Modified α-Galactosylceramide Analogues” (ACS Med Chem Lett, 2017).
The source made the active and inactive calls.

How the values were obtained:
Mus musculus [1] = experiment: Immunostimulatory activity in C57BL/6 mouse assessed as induction of IL-4 levels in serum at 2.0 x 10^-4 […], ip measured after 4 hrs by ELISA; format: functional, organism-based
How it was run: (§1)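 C57BL/6 mice dosed intraperitoneally with 5 μg glycolipid per animal (stated as 2.0 × 10–4 […]). Serum collected and cytokines quantified by ELISA: IFN-γ at 16 h post-injection, IL-4 at 4 h post-injection.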

iNKT = experiment: Immunostimulatory activity in human iNKT cells cocultured with HeLa CD1d cells assessed as induction of IFNgamma levels at 0.01 to 1 nM after 24 hrs by ELISA; format: functional, cell-based
How it was run: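 Human iNKT cells cocultured with HeLa cells expressing CD1d plus glycolipid at varying concentrations. After 24 h incubation, IFN-γ in the culture measured by ELISA.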

Mus musculus [2] = experiment: Immunostimulatory activity in C57BL/6 mouse assessed as induction of IFNgamma levels in serum at 2.0 x 10^-4 […], ip measured after 16 hrs by ELISA; format: functional, organism-based; how it was run: as §1

Measured: Activity

C=C1[C@@H](CO)O[C@H](OC[C@H](NC(=O)CCCCCCCCCCCCCCCCCCCCCCCCC)[C@H](O)[C@H](O)CCCCCCCCCCCCCC)[C@H](O)[C@H]1O
active: all assays above

CCCCCCCCCCCCCCCCCCCCCCCCCC(=O)N[C@@H](CO[C@H]1O[C@H](CO)[C@H](O)[C@H](O)[C@H]1O)[C@H](O)[C@H](O)CCCCCCCCCCCCCC
active: all assays above

CCCCCCCCCCCCCCCCCCCCCCCCCC(=O)N[C@@H](CO[C@H]1O[C@H](CO)[C@H](OC)[C@H](O)[C@H]1O)[C@H](O)[C@H](O)CCCCCCCCCCCCCC
active: all assays above

CCCCCCCCCCCCCCCCCCCCCCCCCC(=O)N[C@@H](CO[C@H]1O[C@H](CO)[C@@H](NC(=O)Nc2cccc3ccccc23)[C@H](O)[C@H]1O)[C@H](O)[C@H](O)CCCCCCCCCCCCCC
active: all assays above

CCCCCCCCCCCCCCCCCCCCCCCCCC(=O)N[C@@H](CO[C@H]1O[C@H](CO)[C@H](OCc2ccc(Cl)cc2)[C@H](O)[C@H]1O)[C@H](O)[C@H](O)CCCCCCCCCCCCCC
active: all assays above

CCCCCCCCCCCCCCCCCCCCCCCCCC(=O)N[C@@H](CO[C@H]1O[C@H](CO)[C@H](OC(=O)Nc2cccc3ccccc23)[C@H](O)[C@H]1O)[C@H](O)[C@H](O)CCCCCCCCCCCCCC
active: all assays above
